Data: ChEMBL document CHEMBL1828548, “Synthesis and pharmacological evaluations of novel 2H-benzo[b][1,4]oxazin-3(4H)-one derivatives as a new class of anti-cancer agents” (2011)

What was measured:
Assay type in all cases: functional
A549 [1] = experiment: Cytotoxicity against human A549 cells assessed as cell viability at 1 uM after 3 days by colorimetric MTT assay; details: A549, 72 h, read-out: Activity
Method in brief: (§1)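 A549 and DLD-1 cells from ATCC, grown as recommended, were seeded at 5000 cells/well the day before dosing. They were exposed for 3 days in medium with 5% FBS to compound diluted from 20 mM DMSO stocks (final up to 20 µM, 0.1% v/v DMSO). Cells then received 0.5 mg/mL MTT for 4 h, formazan was dissolved in 10% SDS/10 mM HCl, and A595 was read. Viability is % of 0.1% DMSO control; two experiments, triplicate points.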

MV4-11 [2] = experiment: Cytotoxicity against human MV4-11 cells assessed as cell viability at 1 uM after 3 days by colorimetric MTT assay; details: MV4-11, 72 h, read-out: Activity
Method in brief: (§2)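 MV4-11 leukemia cells from ATCC, grown as recommended, were plated at 40,000 cells/well immediately before treatment. They were cultured 3 days in 5% FBS medium with compound from 20 mM DMSO stocks diluted in RPMI (final ≤20 µM, 0.1% v/v DMSO). MTT (0.5 mg/mL, 4 h) was followed by SDS/HCl solubilization and absorbance at 595 nm. Percent viability is relative to DMSO-treated controls; run twice in triplicate.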

DLD-1 [3] = experiment: Cytotoxicity against human DLD1 cells assessed as cell viability at 20 uM after 3 days by colorimetric MTT assay; details: DLD-1, 72 h, read-out: Activity; method in brief: as §1
A549 [4] = experiment: Cytotoxicity against human A549 cells assessed as cell viability at 20 uM after 3 days by colorimetric MTT assay; details: A549, 72 h, read-out: Activity; method in brief: as §1
DLD-1 [5] = experiment: Cytotoxicity against human DLD1 cells assessed as cell viability at 1 uM after 3 days by colorimetric MTT assay; details: DLD-1, 72 h, read-out: Activity; method in brief: as §1
MV4-11 [6] = experiment: Cytotoxicity against human MV4-11 cells assessed as cell viability at 20 uM after 3 days by colorimetric MTT assay; details: MV4-11, 72 h, read-out: Activity; method in brief: as §2
DLD-1 [7] = experiment: Cytotoxicity against human DLD1 cells assessed as cell viability at 10 uM after 3 days by colorimetric MTT assay; details: DLD-1, 72 h, read-out: Activity; method in brief: as §1
A549 [8] = experiment: Cytotoxicity against human A549 cells assessed as cell viability at 10 uM after 3 days by colorimetric MTT assay; details: A549, 72 h, read-out: Activity; method in brief: as §1
MV4-11 [9] = experiment: Cytotoxicity against human MV4-11 cells assessed as cell viability at 10 uM after 3 days by colorimetric MTT assay; details: MV4-11, 72 h, read-out: Activity; method in brief: as §2

`O=C1COc2ccc(-c3[nH]c(-c4ccccc4)nc3-c3ccccc3)cc2N1` showed a viability at 1 µM (A549 [1]) of 95.6%, a viability at 1 µM (MV4-11 [2]) of 105% and a viability at 20 µM (DLD-1 [3]) of 47.3%. The viability at 20 µM (A549 [4]) was 58.5%, the viability at 1 µM (DLD-1 [5]) was 98.2% and the viability at 20 µM (MV4-11 [6]) was 7.6%.
Work on `O=C1COc2ccc(-c3[nH]c(-c4ccc(Cl)cc4Cl)nc3-c3ccccc3)cc2N1` yielded a viability at 1 µM (A549 [1]) of 97.4%, a viability at 1 µM (MV4-11 [2]) of 109% and a viability at 20 µM (DLD-1 [3]) of 61.9%. The viability at 20 µM (A549 [4]) was 68.3%, the viability at 1 µM (DLD-1 [5]) was 97.8% and the viability at 20 µM (MV4-11 [6]) was 41.1%.
Work on `O=C1COc2ccc(-c3[nH]c(-c4ccc(F)cc4)nc3-c3ccccc3)cc2N1` yielded a viability at 1 µM (A549 [1]) of 97.1%, a viability at 1 µM (MV4-11 [2]) of 108% and a viability at 20 µM (DLD-1 [3]) of 29.5%. The viability at 20 µM (A549 [4]) was 37.5%, the viability at 1 µM (DLD-1 [5]) was 94.8% and the viability at 20 µM (MV4-11 [6]) was 1.1%.
In the case of `COc1ccc(-c2nc(-c3ccccc3)c(-c3ccc4c(c3)NC(=O)CO4)[nH]2)cc1`, the viability at 1 µM (A549 [1]) is reported as 101%, the viability at 1 µM (MV4-11 [2]) is reported as 108% and the viability at 20 µM (DLD-1 [3]) is reported as 19.1%. The viability at 20 µM (A549 [4]) was 38.1%, the viability at 1 µM (DLD-1 [5]) was 96% and the viability at 20 µM (MV4-11 [6]) was 1.2%.
Work on `O=C1COc2ccc(-c3[nH]c(-c4c[nH]c5ncccc45)nc3-c3ccccc3)cc2N1` yielded a viability at 1 µM (A549 [1]) of 100%, a viability at 1 µM (MV4-11 [2]) of 111% and a viability at 20 µM (DLD-1 [3]) of 53.5%. The viability at 20 µM (A549 [4]) was 86.8%, the viability at 1 µM (DLD-1 [5]) was 97.7% and the viability at 20 µM (MV4-11 [6]) was 8.9%.
`O=C1COc2ccc(-c3[nH]c(-c4ccc(C(F)(F)F)cc4)nc3-c3ccccc3)cc2N1` gave a viability at 1 µM (A549 [1]) of 103%, a viability at 1 µM (MV4-11 [2]) of 111% and a viability at 20 µM (DLD-1 [3]) of 12.1%. It also gave a viability at 20 µM (A549 [4]) of 21.7%, a viability at 1 µM (DLD-1 [5]) of 95% and a viability at 20 µM (MV4-11 [6]) of 0.6%.
For `O=C1COc2ccc(-c3nn(-c4ccccc4)cc3-c3ccccc3)cc2N1`, the viability at 1 µM (A549 [1]) was 92.2%, the viability at 1 µM (MV4-11 [2]) was 117% and the viability at 20 µM (DLD-1 [3]) was 47.7%. It also gave a viability at 20 µM (A549 [4]) of 59.7%, a viability at 1 µM (DLD-1 [5]) of 77% and a viability at 20 µM (MV4-11 [6]) of 97.9%.
Compound `Cc1ccccc1-n1cc(-c2ccccc2)c(-c2ccc3c(c2)NC(=O)CO3)n1` has a viability at 1 µM (A549 [1]) of 94.8%, a viability at 1 µM (MV4-11 [2]) of 99.4% and a viability at 20 µM (DLD-1 [3]) of 62.9%. It also gave a viability at 20 µM (A549 [4]) of 85.3%, a viability at 1 µM (DLD-1 [5]) of 92.2% and a viability at 20 µM (MV4-11 [6]) of 54.2%.
For `O=C1COc2ccc(-c3nn(-c4ccc(Br)cc4)cc3-c3ccccc3)cc2N1`, the viability at 1 µM (A549 [1]) was 81.5%, the viability at 1 µM (MV4-11 [2]) was 108% and the viability at 20 µM (DLD-1 [3]) was 54.2%. It also gave a viability at 20 µM (A549 [4]) of 58.8%, a viability at 1 µM (DLD-1 [5]) of 66.4% and a viability at 20 µM (MV4-11 [6]) of 91.5%.
Work on `O=C1COc2ccc(-c3nn(-c4ccc(Cl)cc4)cc3-c3ccccc3)cc2N1` yielded a viability at 1 µM (A549 [1]) of 84.4%, a viability at 1 µM (MV4-11 [2]) of 108% and a viability at 20 µM (DLD-1 [3]) of 47.1%. The viability at 20 µM (A549 [4]) was 52.4%, the viability at 1 µM (DLD-1 [5]) was 61.9% and the viability at 20 µM (MV4-11 [6]) was 91.9%.
For `O=C1COc2ccc(-c3nn(-c4ccc(F)cc4)cc3-c3ccccc3)cc2N1`, the viability at 1 µM (A549 [1]) was 78.2%, the viability at 1 µM (MV4-11 [2]) was 107% and the viability at 20 µM (DLD-1 [3]) was 45.2%. For the same compound, the viability at 20 µM (A549 [4]) was 56.4%, the viability at 1 µM (DLD-1 [5]) was 64.4% and the viability at 20 µM (MV4-11 [6]) was 92.6%.
With `O=C1COc2ccc(-c3nn(-c4cc(Cl)cc(Cl)c4)cc3-c3ccccc3)cc2N1` the viability at 1 µM (A549 [1]) was 93.1%, the viability at 1 µM (MV4-11 [2]) was 105% and the viability at 20 µM (DLD-1 [3]) was 52.2%. It also gave a viability at 20 µM (A549 [4]) of 70.2%, a viability at 1 µM (DLD-1 [5]) of 90.3% and a viability at 20 µM (MV4-11 [6]) of 50.5%.
In the case of `COc1ccc(-n2cc(-c3ccccc3)c(-c3ccc4c(c3)NC(=O)CO4)n2)cc1`, the viability at 1 µM (A549 [1]) is reported as 95.6%, the viability at 1 µM (MV4-11 [2]) is reported as 106% and the viability at 20 µM (DLD-1 [3]) is reported as 35.6%. For the same compound, the viability at 20 µM (A549 [4]) was 42.6%, the viability at 1 µM (DLD-1 [5]) was 92.2% and the viability at 20 µM (MV4-11 [6]) was 59.9%.
For `C#Cc1cccc(Nc2ncnc3cc(OCCOC)c(OCCOC)cc23)c1` [ERLOTINIB], the viability at 1 µM (A549 [1]) was 83%, the viability at 1 µM (MV4-11 [2]) was 98.3% and the viability at 10 µM (DLD-1 [7]) was 55.4%. For the same compound, the viability at 10 µM (A549 [8]) was 68.5%, the viability at 1 µM (DLD-1 [5]) was 85.7% and the viability at 10 µM (MV4-11 [9]) was 16.8%.
For `COc1cc2ncnc(Nc3ccc(F)c(Cl)c3)c2cc1OCCCN1CCOCC1` [GEFITINIB], the viability at 1 µM (A549 [1]) was 84.4%, the viability at 1 µM (MV4-11 [2]) was 92.4% and the viability at 10 µM (DLD-1 [7]) was 65.7%. It also gave a viability at 10 µM (A549 [8]) of 61.5%, a viability at 1 µM (DLD-1 [5]) of 87% and a viability at 10 µM (MV4-11 [9]) of 7%.
`Cc1ccc(NC(=O)c2ccc(CN3CCN(C)CC3)cc2)cc1Nc1nccc(-c2cccnc2)n1` [IMATINIB] was tested, and the viability at 1 µM (A549 [1]) was 108%, the viability at 1 µM (MV4-11 [2]) was 105% and the viability at 10 µM (DLD-1 [7]) was 91.5%. The viability at 10 µM (A549 [8]) was 98.6%, the viability at 1 µM (DLD-1 [5]) was 89.9% and the viability at 10 µM (MV4-11 [9]) was 82%.
In the case of `CNC(=O)c1cc(Oc2ccc(NC(=O)Nc3ccc(Cl)c(C(F)(F)F)c3)cc2)ccn1` [SORAFENIB], the viability at 1 µM (A549 [1]) is reported as 103%, the viability at 1 µM (MV4-11 [2]) is reported as 1.6% and the viability at 10 µM (DLD-1 [7]) is reported as 28%. For the same compound, the viability at 10 µM (A549 [8]) was 28.6%, the viability at 1 µM (DLD-1 [5]) was 93.4% and the viability at 10 µM (MV4-11 [9]) was 0.7%.
Work on `CCN(CC)CCNC(=O)c1c(C)[nH]c(/C=C2\C(=O)Nc3ccc(F)cc32)c1C` [SUNITINIB] yielded a viability at 1 µM (A549 [1]) of 102%, a viability at 1 µM (MV4-11 [2]) of 1.4% and a viability at 10 µM (DLD-1 [7]) of 52.7%. It also gave a viability at 10 µM (A549 [8]) of 37.4%, a viability at 1 µM (DLD-1 [5]) of 92.9% and a viability at 10 µM (MV4-11 [9]) of 0.5%.
Work on `COc1cc2/c(=N/c3ccc(Br)cc3F)nc[nH]c2cc1OCC1CCN(C)CC1` [VANDETANIB] yielded a viability at 1 µM (A549 [1]) of 88.7%, a viability at 1 µM (MV4-11 [2]) of 84.1% and a viability at 10 µM (DLD-1 [7]) of 37.9%. For the same compound, the viability at 10 µM (A549 [8]) was 41.7%, the viability at 1 µM (DLD-1 [5]) was 88.6% and the viability at 10 µM (MV4-11 [9]) was 1.6%.
